Experimental data: paper PMC3361572 (Chemistry & biology, 2012)

Legend:
[1] = molecular target: T1, ABHD6 (Mus musculus, UniProt Q8R2Y0); experiment: competitive ABPP, mouse brain membrane proteome; format: biochemical; conditions: mouse brain serine hydrolase activities, full ABPP gel
T1 sequence (Q8R2Y0 1-336): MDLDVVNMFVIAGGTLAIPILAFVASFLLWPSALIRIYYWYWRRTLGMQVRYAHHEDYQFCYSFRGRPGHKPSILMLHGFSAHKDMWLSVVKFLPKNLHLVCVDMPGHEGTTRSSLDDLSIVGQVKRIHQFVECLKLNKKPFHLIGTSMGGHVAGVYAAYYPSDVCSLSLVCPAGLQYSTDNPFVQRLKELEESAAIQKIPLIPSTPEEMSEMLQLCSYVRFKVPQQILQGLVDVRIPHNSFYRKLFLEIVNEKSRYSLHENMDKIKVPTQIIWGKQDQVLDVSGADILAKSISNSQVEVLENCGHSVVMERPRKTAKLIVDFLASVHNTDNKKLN
Summary of the method: (§1)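 Brain (mouse or rat) or mouse lung proteomes were preincubated with the test compound, then treated with the serine hydrolase probe FP-Rh. Samples were separated by SDS-PAGE and read by in-gel fluorescence scanning. Inhibition was taken as reduced FP-Rh labelling of MAGL, ABHD6, FAAH or CES bands, and IC50 values were calculated from quantified gel bands. Three independent experiments.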

[2] = molecular target: T2, MAGL (Rattus norvegicus, UniProt Q8R431); experiment: competitive ABPP, rat brain membrane proteome; format: biochemical
T2 sequence (Q8R431 1-303): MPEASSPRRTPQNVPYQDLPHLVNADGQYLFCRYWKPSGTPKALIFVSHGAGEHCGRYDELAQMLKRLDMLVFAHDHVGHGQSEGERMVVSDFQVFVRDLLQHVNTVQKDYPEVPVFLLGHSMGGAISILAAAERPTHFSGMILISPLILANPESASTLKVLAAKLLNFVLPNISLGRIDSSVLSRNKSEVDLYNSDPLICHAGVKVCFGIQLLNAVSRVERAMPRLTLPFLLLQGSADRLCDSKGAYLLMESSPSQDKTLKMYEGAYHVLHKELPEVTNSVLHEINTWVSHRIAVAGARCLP
Summary of the method: as §1

[3] = molecular target: T3, ABHD6 (Rattus norvegicus, UniProt Q5XI64); experiment: competitive ABPP, rat brain membrane proteome; format: biochemical; conditions: rat brain serine hydrolase activities, full ABPP gel
T3 sequence (Q5XI64 1-337): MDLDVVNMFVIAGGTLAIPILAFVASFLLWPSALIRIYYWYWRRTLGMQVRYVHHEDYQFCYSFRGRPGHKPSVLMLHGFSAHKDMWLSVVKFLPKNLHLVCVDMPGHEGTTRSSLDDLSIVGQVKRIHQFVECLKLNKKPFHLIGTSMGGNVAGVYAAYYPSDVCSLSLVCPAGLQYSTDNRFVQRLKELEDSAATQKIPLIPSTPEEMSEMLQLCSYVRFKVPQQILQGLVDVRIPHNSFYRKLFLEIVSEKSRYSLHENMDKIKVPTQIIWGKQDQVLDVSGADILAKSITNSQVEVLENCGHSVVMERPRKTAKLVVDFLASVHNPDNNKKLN
Summary of the method: as §1

[4] = molecular target: T4, hMAGL (Homo sapiens, UniProt Q99685); experiment: competitive ABPP, proteomes of transiently transfected HEK293T cells; format: biochemical; conditions: read-out: IC50 (95% CI), human MAGL, transfected HEK293T cell proteome
T4 sequence (Q99685 1-303): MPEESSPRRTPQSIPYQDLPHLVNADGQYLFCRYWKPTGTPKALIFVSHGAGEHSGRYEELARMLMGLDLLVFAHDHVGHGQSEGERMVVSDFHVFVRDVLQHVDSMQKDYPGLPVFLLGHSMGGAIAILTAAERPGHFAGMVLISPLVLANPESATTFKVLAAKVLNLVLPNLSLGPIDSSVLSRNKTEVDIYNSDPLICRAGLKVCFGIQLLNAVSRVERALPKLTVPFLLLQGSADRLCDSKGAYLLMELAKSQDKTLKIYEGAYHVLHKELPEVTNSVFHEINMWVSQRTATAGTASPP

[5] = molecular target: T5, hFAAH (Homo sapiens, UniProt O00519); experiment: as above; format: biochemical
T5 sequence (O00519 1-579): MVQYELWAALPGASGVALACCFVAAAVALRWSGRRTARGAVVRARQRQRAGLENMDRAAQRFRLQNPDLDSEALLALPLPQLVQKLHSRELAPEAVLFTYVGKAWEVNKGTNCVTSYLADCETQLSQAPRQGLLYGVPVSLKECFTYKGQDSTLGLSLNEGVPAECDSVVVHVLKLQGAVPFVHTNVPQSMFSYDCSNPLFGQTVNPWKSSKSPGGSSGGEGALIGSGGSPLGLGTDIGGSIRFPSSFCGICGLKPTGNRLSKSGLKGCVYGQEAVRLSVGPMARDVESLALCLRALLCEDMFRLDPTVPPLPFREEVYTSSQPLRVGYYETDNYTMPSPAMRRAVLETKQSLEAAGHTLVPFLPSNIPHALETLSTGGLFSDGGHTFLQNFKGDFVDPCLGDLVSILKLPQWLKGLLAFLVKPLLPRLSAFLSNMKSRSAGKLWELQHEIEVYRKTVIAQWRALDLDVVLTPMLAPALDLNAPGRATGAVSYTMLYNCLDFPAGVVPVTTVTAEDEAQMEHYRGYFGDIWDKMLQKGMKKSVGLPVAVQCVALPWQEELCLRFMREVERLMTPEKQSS

[6] = molecular target: T6, FAAH (Rattus norvegicus, UniProt P97612); experiment: brain AEA hydrolytic activity from KML29-treated rats; format: in vivo; conditions: 1–40 mg kg^−1 i.p., 4 h
T6 sequence (P97612 1-579): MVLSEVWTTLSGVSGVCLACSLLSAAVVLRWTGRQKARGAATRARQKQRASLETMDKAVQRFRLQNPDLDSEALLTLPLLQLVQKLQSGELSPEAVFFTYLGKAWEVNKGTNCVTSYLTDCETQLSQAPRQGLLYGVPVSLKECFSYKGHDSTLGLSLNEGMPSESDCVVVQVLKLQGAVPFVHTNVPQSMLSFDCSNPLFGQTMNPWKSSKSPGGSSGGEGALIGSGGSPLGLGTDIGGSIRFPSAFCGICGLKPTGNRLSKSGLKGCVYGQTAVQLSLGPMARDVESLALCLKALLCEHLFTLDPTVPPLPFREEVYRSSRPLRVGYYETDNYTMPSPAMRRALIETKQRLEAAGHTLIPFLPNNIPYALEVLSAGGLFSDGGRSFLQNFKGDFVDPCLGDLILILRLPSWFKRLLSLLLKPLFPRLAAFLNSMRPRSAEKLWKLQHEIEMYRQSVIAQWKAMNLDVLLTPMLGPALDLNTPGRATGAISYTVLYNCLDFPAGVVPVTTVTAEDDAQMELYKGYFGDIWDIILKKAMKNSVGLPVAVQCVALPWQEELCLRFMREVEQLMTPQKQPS
Summary of the method: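 Wistar rats received the test compound i.p. (1–40 mg kg−1 in saline:emulphor:ethanol 18:1:1) or vehicle and were killed after 4 h. Brain MAGL and FAAH activities were measured as hydrolysis of 2-AG and AEA, respectively. Means ± SEM, n = 3 rats/group, compared with vehicle-treated rats.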

O=C(OC(C(F)(F)F)C(F)(F)F)N1CCC(C(O)(c2ccc3c(c2)OCO3)c2ccc3c(c2)OCO3)CC1 [KML29]
concentrations with inhibition of ABHD6 [1]: > 1 µM
selectivity for rat MAGL relative to rat ABHD6 ([2]; rat brain homogenates, competitive ABPP): > 20 fold
inhibitor concentrations with selective inhibition of MAGL ([2]; rat brain serine hydrolase activities, full ABPP gel): ≤ 1 µM
IC50 ([2]; read-out: IC50 (95% CI), rat MAGL, competitive ABPP, rat brain membrane proteome): 43 nM
concentrations with inhibition of ABHD6 [3]: > 1 µM
IC50 [4]: 5.9 nM
cross-reactivity with hFAAH (competitive ABPP) ([5]; lysates of HEK293T cells transfected with hFAAH): no-detectable cross-reactivity with hFAAH
IC50 ([5]; read-out: IC50 (95% CI), human FAAH, competitive ABPP, transfected HEK293T cell proteome): > 50000 nM
brain AEA hydrolytic activity [6]: not affected at any dose
